Beta2AR agonist: activates human beta-2 adrenergic receptor causing internalization; P07550; Am2.2-beta2AR cells, FAP receptor internalization, flow cytometry; response, % (concentration not given with the values); 0.43% of 340,000 active;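 active means response above a set limit, near 3 SD of response in nonfluorescent compounds, cut at about 42% in these data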
Target sequence (P07550 whole entry, looked up): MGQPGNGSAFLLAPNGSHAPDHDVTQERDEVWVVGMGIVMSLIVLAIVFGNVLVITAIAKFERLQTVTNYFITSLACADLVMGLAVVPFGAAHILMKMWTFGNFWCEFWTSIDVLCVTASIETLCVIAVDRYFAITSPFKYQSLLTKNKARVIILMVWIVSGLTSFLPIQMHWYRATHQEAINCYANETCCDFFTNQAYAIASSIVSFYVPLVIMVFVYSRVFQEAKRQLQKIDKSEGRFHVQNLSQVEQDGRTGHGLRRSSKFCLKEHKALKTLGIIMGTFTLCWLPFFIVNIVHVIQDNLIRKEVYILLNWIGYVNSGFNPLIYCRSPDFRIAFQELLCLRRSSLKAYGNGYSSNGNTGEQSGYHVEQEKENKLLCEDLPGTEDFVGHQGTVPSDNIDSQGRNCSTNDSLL
rCAG binder: r(CAG) repeat RNA binding; TO-PRO-1 dye displacement fluorescence; inhibition, % at 3 µM; 1.3% of 370,000 active;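 active means inhibition above the plate cutoff, the mean of all test compounds on that plate plus 3 SD, cut at about 35% in these data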;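 further: higher means more dye released from RNA so lower well fluorescence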
V-ATPase pHluor: yeast V-ATPase proton transport regulation by pHLuorin; 0.37% of 350,000 active; S. cerevisiae, pHLuorin cytosolic pH fluorescence; response, % at 10 µM; AID 504577; in the data active means response mostly above about 7.3%, no sharp cut-off; inactive means mostly below about 5.4%; further: actives read high
MPTP inh: permeability transition pore inhibition. isolated mouse mitochondria, Ca2+ swelling absorbance, 30 min. 1.4% of 360,000 active. inhibition, % at 10 µM. AID 602449;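 active means inhibition of 50% or more, scaled per plate between neutral and stimulator controls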
Exocytosis inh: lytic granule exocytosis inhibition. inhibition, % at 10 µM. TALL-104 LAMP-1 surface exposure, flow cytometry; cells stimulated with thapsigargin and PMA. 0.66% of 360,000 active. AID 651702;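 active means inhibition above about 55%, limit read from the data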
T cell modulator: T cell immune modulators affecting CD8 T cell-vesicle binding. 2C CD8+ T cell-vesicle binding, flow cytometry; stronger effect = lower value. response (vesicle binding), % at 7 µM. 0.068% of 330,000 active;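 active means response, share of CD8 T cells binding vesicles, and their 90th percentile fluorescence all below set limits, cut at about 80% in these data, passing the limit was not always enough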;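 further: values below 100% mean blocked vesicle binding to the CD8+ T cells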
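Incubation: binding step 1.5 h, 37 °C, antibody labelling 20 min, ice; system: murine 2C transgenic CD8+ T lymphocytes; technique: cytometric PE anti-B7-1 and Alexa647 anti-CD8 signals after 1% paraformaldehyde fixation; also added: QL9-charged Drosophila Ld/ICAM-1/B7-1 vesicles; control set: naked versus QL9-loaded vesicles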
MPTP counter: mitochondrial membrane potential, counter-screen | 78% of 5,000 active | inhibition, % at 10 µM | isolated mitochondria, Rhodamine 123 fluorescence | AID 624504 | shares compounds with MPTP inh; in the data active means inhibition above about 22%
MPTP abs DR: MPTP inhibition, dose response swelling confirmation | shares compounds with MPTP inh | isolated mitochondria swelling, absorbance | IC50, µM | 58% of 780 active; in the data active means IC50 below about 20 µM
MPTP counter DR: active in counter-screen for permeability transition pore inhibitors. shares compounds with MPTP inh. isolated mitochondria counterscreen, fluorescence read-out. IC50, µM. 49% of 780 active. AID 651564; in the data active means IC50 below about 80 µM
A number is an active result; n = inactive; x = not tested or not shown. Most compounds without a hit are left out; they make up all but 3.8% or so of the library.

SMILES	Beta2AR agonist	rCAG binder	V-ATPase pHluor	MPTP inh	Exocytosis inh	T cell modulator	MPTP counter	others
O=C(c1cc(COc2ccc3ncccc3c2)on1)N1CCC(O)CC1	n	n	n	n	n	n	x
CCc1ccc(OCC(=O)Nc2ccncc2)cc1	n	n	n	63.0	n	n	58.2
COc1ccc(/C=C2/SC(=S)N(CC(=O)O)C2=O)cc1OCc1ccc(Cl)cc1	n	n	n	n	n	n	x
COc1ccc(Cn2cc(CN3[C@H](C)COc4cc(Br)ccc4S3(=O)=O)nn2)cc1	x	n	x	x	x	x	x
Cc1nc2ccccc2c(N)c1C(=O)/C=C/c1ccccc1	n	n	n	96	n	n	84
CSc1cccc(NC(=O)Nc2ccccc2)c1	n	n	n	88	n	n	110
O=C(NC(NC1CCS(=O)(=O)C1)C(Cl)(Cl)Cl)c1cccc(Cl)c1 (configuration not stated)	n	n	n	n	n	n	x
CC(C)N1Cc2nnn(Cc3ccccc3)c2-c2cc(N3CCCC3)ccc2S1(=O)=O	x	n	x	x	x	x	x
O=C(Nc1c(F)cccc1F)C(c1ccccc1)c1ccccc1	n	n	n	n	n	n	x
CCn1c(CNC(=O)COc2ccc(C(C)C)cc2)nnc1SCC(=O)Nc1ccccc1C(C)C	n	n	n	53	n	n	57
Cc1ccc(Cl)cc1N1CCN(C(=O)CSc2nnc3n2C(C)(C)Cc2ccccc2-3)CC1	n	n	n	94	n	n	90
CC(=O)C1(C(=O)NCc2ccccc2)CC(c2ccccc2C(F)(F)F)=NO1 (configuration not stated)	x	n	x	x	x	x	x
c1ccc(Cn2ccc3ccc(-c4ccc5ccn(Cc6cccc(-c7ccsc7)c6)c5c4)cc32)cc1	x	n	x	x	x	x	x
COc1ccc(-c2cccc3[nH]c4c(c23)CCN2C(=O)[C@H]3[C@H](C)ON(C)[C@H]3C[C@@H]42)cc1	x	n	x	x	x	x	x
S=C(NCCc1ccccc1)Nc1ccc(Cl)cc1Cl	n	n	n	82	n	n	102
CCOC(=O)N1CCC(NC(=O)C2CCCN(Cc3nc(-c4cccc(Cl)c4)oc3C)C2)CC1 (configuration not stated)	n	n	n	94	n	n	51
O=C(CSc1ccncc1)Nc1ccc2ccccc2c1	n	n	n	n	n	n	x
Brc1cc(Br)c2nc(-c3cccs3)ccc2c1	n	n	n	n	n	n	x
Cc1cc(NC(=O)C(C)SCC(=O)Nc2ccccc2N2CCCC2)no1 (configuration not stated)	n	n	n	n	n	n	x
COCCCNC(=O)C[C@H]1C[C@H](C(=O)N2CCCCC2)[C@@]2(CCc3ccccc3)c3[nH]c4cc(-c5ccco5)ccc4c3CCN2C1=O	n	n	n	n	n	x	x
O=C(NCc1ccccn1)Nc1ccc(Cl)c(Cl)c1	n	n	n	51	n	n	85
CN(CCc1ccccn1)C(=O)CC1C(=O)NCCN1Cc1ccc(-c2ccccc2)cc1 (configuration not stated)	n	n	n	n	n	n	x
O=C(OCc1cn(Cc2ccc(F)c(F)c2)nn1)N1CCOCC1	x	n	x	x	x	x	x
COc1ccc(C)cc1NCc1cc(=O)oc2cc(-c3ccccc3)c(O)cc12	n	n	n	94	n	n	57
COc1ccccc1OCCCOc1ccc(/C=C2\SC(=O)NC2=O)cc1OC	n	n	n	n	n	n	x
SMILES	Beta2AR agonist	rCAG binder	V-ATPase pHluor	MPTP inh	Exocytosis inh	T cell modulator	MPTP counter	others
CC(C)OC(=O)c1cc(NC(=S)Nc2ccc([N+](=O)[O-])cc2)cc(C(=O)OC(C)C)c1	n	n	n	97	n	n	100
Cc1ccc(NC(=O)CCn2c(=O)[nH]c3ccsc3c2=O)cc1	n	n	n	n	n	n	x
c1ccc(CC2CCN(C3=Nc4cccc5cccc3c45)CC2)cc1	n	x	n	51	n	n	29
CN(C)C(CNc1ccc(C(F)(F)F)cc1[N+](=O)[O-])c1ccccc1 (configuration not stated)	n	n	n	62	74	n	n	MPTP abs DR=n;MPTP counter DR=n
C=CCn1c(SCc2c(C)noc2C)nc2sc3c(c2c1=O)CCCC3	n	n	n	n	n	n	x
CC(C)[C@@H](CO)N1Cc2nnn(Cc3ccccc3)c2-c2ccccc2S1(=O)=O	x	n	x	x	x	x	x
Clc1ccc(N2CCN(/N=C/c3ccncc3)CC2)cc1	n	n	n	60.7	n	n	50.0
Cc1nc2c(Br)cc(Br)cc2cc1O	57	n	n	99	n	n	97
CCCC[C@H]1C2CC(OC(=O)Nc3ccc(Cl)cc3)C(C2)[C@H]2CCCCN21 (some centres not stated)	x	n	x	x	x	x	x
O=C(Nc1ccccc1N1CCOCC1)c1cc2ccccc2o1	n	n	n	n	n	n	x
Cc1occc1-c1nnc(SCC(=O)NCc2ccco2)n1CC(C)C	n	n	n	63	n	n	n	MPTP abs DR=n;MPTP counter DR=n
O=C(Nc1ccccc1)Nc1cc(OCC(F)(F)F)cc(OCC(F)(F)F)c1	n	n	n	77.4	n	x	63.0
N#CCC[C@@H]1CC[C@]2(CCCN(S(=O)(=O)c3ccccc3)C2)O1	x	n	x	x	x	x	x
CCOC(=O)N1CCN(C(=O)c2cc(Cl)c(Cl)cc2C(=O)O)CC1	n	x	n	55	n	n	n	MPTP abs DR=n;MPTP counter DR=n
O=C(Nc1cccnc1)Nc1cc(Cl)cc(Cl)c1	n	n	n	89.4	n	n	98.2
CCc1nnc(NS(=O)(=O)c2ccc(NC(=S)NC(=O)/C=C/c3ccc(OC)cc3)cc2)s1	n	n	n	n	n	n	x
COc1ccc(Cc2nnc(Nc3ccc(Cl)cc3)[nH]c2=O)cc1	n	n	n	84	n	n	67
Cc1ncc(CO)c(/C=N/NC(=O)c2ccccc2Br)c1O	n	n	n	n	n	n	x
Oc1ccccc1CNc1cnc2ccccc2c1	n	n	n	70.8	n	n	59.0
CN1CCN(/N=C/c2ccc(Cl)c(Cl)c2)CC1	n	n	n	89.8	n	n	n
CC(c1ccco1)N(C(=O)Nc1ccc(Cl)cc1)c1ccccn1 (configuration not stated)	n	n	x	85	n	n	98
Cc1ccc(NC(=O)C2CCN(S(=O)(=O)c3cc([N+](=O)[O-])ccc3Cl)CC2)nc1	n	n	n	81	n	n	80
CC(C)c1ccc(NC(=O)N(CCc2nc3ccccc3[nH]2)C2CCCC2)cc1	n	n	n	58	n	n	81
CC(=O)N1CCc2cc(S(=O)(=O)NC3CCN(C(=O)OCc4ccccc4)CC3)ccc21	x	n	x	x	x	x	x
Cc1ccc(NC(=O)CSc2ncnc3ccccc23)cc1S(=O)(=O)N1CCCCCC1	n	n	n	62	n	n	81

High-throughput results from PubChem.
